Variants at the floor of the assay were thinned out.

To fix the notation:
B1: tRNA (parent)
chain: GUUCCGUUGGCGUAAUGGUAACGCGUCUCCCUCCUAAGGAGAAGACUGCGGGUUCGAGUCCCGUACGGAACG

The variants in this series derive from B1. The series is described as follows: yeast fitness relative to wild type (ratio to wild type); higher = fitter; tRNA-Arg(CCU), competitive growth, 37 C, YPD. In a few lines:
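A pool of Saccharomyces cerevisiae strains, each with a tRNA-Arg(CCU) gene variant at the native genomic locus, was competed in YPD at 37°C for 24 hours across six parallel replicates. The variants had been chemically synthesised at a 3% per-site mutation rate over 69 sites, and gene amplicons before and after competition were read by 100-nucleotide paired-end sequencing. Darwinian fitness relative to wild type rested on changes in genotype frequencies. Genotypes required ≥ 100 starting reads, and estimates < 0.5 were set to 0.5.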
For the variant G9C C22U U47C, the yeast fitness is 0.694.

G9C C27A C55U: the yeast fitness is no more than 0.5.

Consider G9C U32A C55U A57U C62A, for which the yeast fitness was no more than 0.5.

For G9C C31G A40C C66U, the yeast fitness was no more than 0.5.

Take G9C C11U C30G A43C: the yeast fitness is no more than 0.5.

Regarding G9C C24U C30G G51A C60U A69C, the yeast fitness is no more than 0.5.

On to G9C U28C C31U, for which the yeast fitness was no more than 0.5.

As for G9C C27A A70G, the yeast fitness was 0.539.

With G9C C29U A36U G67A, the yeast fitness came to 0.501.

Turning to G9C A36G A70G, the yeast fitness is no more than 0.5.

In the case of G9C C11G C24U C31U G67U, the yeast fitness is no more than 0.5.

As for G9C U32G A70C, the yeast fitness is no more than 0.5.

For G9C C24G C33G U35A G48C C66A, the yeast fitness was no more than 0.5.

For G9C C29U C30A G56A, the yeast fitness was no more than 0.5.

Regarding G9C A40U C46U, the yeast fitness came out at 0.511.

On to G9C A21U, for which the yeast fitness amounted to 0.509.

For the variant G9C A21G, the yeast fitness was 0.669.

G9C A21C: the yeast fitness stood at 0.652.

For G9C A15G C49A A69U, the yeast fitness is no more than 0.5.

Take G9C A15C U53C C55G: the yeast fitness is no more than 0.5.

Consider G9C A15C, for which the yeast fitness is 0.609.

Regarding G9C A15U, the yeast fitness is 0.603.

Turning to G9C U16A C29A G58C A69U, the yeast fitness was determined as 0.645.

For G9U, the yeast fitness worked out at 0.955.

Turning to G9C C34A A57U, the yeast fitness was no more than 0.5.

Regarding G9C C29U C34G G48C C62U, the yeast fitness was 0.782.

As for G9C C31U A65U, the yeast fitness was no more than 0.5.

For G9C C30A U35C C46G U54C G67C, the yeast fitness was no more than 0.5.

With G9C G17A U19C G23A C49U C55U, the yeast fitness is no more than 0.5.

Consider G9U G63A A65U, for which the yeast fitness is no more than 0.5.

For G9C U16C C66U, the yeast fitness was no more than 0.5.

Regarding G9C C34U A45C G48C, the yeast fitness is no more than 0.5.

G9C C33A A43C: the yeast fitness was no more than 0.5.

As for G9C A20U U28A C62U, the yeast fitness is no more than 0.5.

As to G9C G17A U19C G23A G67U, the yeast fitness is no more than 0.5.

In the case of G9C U19C C31A G58C A70U, the yeast fitness was no more than 0.5.

As for G9C A20C A45G C46G G50A, the yeast fitness was no more than 0.5.

On to G9C C29U C55G, for which the yeast fitness is no more than 0.5.

As for G9C C29U C55U, the yeast fitness came to 0.572.

Regarding G9C A20U C27G C49U, the yeast fitness was 0.55.

As for G9C G51C G52A C60A A70U, the yeast fitness is no more than 0.5.

Regarding G9C C27U G41A, the yeast fitness turned out to be 0.728.

For G9C A15C U16A A70C, the yeast fitness is no more than 0.5.

Consider G9C G17A U19C G23A A42G C49U C55U, for which the yeast fitness was no more than 0.5.

For G9C C27A, the yeast fitness came to 0.732.

Turning to G9C C27G, the yeast fitness came out at 0.581.

With G9C C30U U47A G67C, the yeast fitness was determined as 0.559.

Take G9C A43C: the yeast fitness was determined as 0.58.

With G9C A36G C62U, the yeast fitness was no more than 0.5.

G9C C22A C34A: the yeast fitness is no more than 0.5.

Turning to G9C A14U U28C U35G, the yeast fitness was 0.623.

As to G9U C24G C55U C66U, the yeast fitness is no more than 0.5.

Consider G9C A36U, for which the yeast fitness came to 0.618.

Take G9C A36G: the yeast fitness was 0.691.

Consider G9C A45U C55G, for which the yeast fitness worked out at 0.533.

In the case of G9C G10C C33U G48C C55G, the yeast fitness is no more than 0.5.

With G9C A42U U54C, the yeast fitness was no more than 0.5.

For G9C C33G G39A C66G, the yeast fitness worked out at 0.59.

Regarding G9C U16G C29A C66U, the yeast fitness is no more than 0.5.

Take G9U A21C A42U G44C U53C: the yeast fitness is no more than 0.5.

For the variant G9C C29U A36U G63A G67A, the yeast fitness was no more than 0.5.

G9C G18C: the yeast fitness stood at 0.525.

As for G9C A21C A57G, the yeast fitness was no more than 0.5.

Turning to G9C G39C C55G C62G A65C, the yeast fitness was no more than 0.5.

In the case of G9U C24G A45C, the yeast fitness was no more than 0.5.

As for G9C U32C A36G, the yeast fitness was no more than 0.5.

With G9C U13A G25A A65U, the yeast fitness was no more than 0.5.

On to G9U C24U U35A A40G C60A G67C, for which the yeast fitness was no more than 0.5.

As for G9C G12C U47G G67C, the yeast fitness was 0.607.

Take G9C C22U G48C G51C: the yeast fitness was found to be 0.595.

G9C C11G C24U: the yeast fitness is no more than 0.5.

G9C C22G C33G G63C A70G: the yeast fitness stood at 0.6.

Consider G9C G23A A40C A45C, for which the yeast fitness is no more than 0.5.

With G9C C27A C29U A37C, the yeast fitness is 0.637.

Take G9C G23A C34U C66G: the yeast fitness was no more than 0.5.

On to G9C U26A U47C G48A C49U G56A G67C A69G, for which the yeast fitness is no more than 0.5.

With G9U U13C A57C C66A, the yeast fitness was no more than 0.5.

Turning to G9C A20G U26C, the yeast fitness was no more than 0.5.

For the variant G9C A42C A69C, the yeast fitness was 0.564.

Consider G9C A37G G41A, for which the yeast fitness was no more than 0.5.

Regarding G9C A57U C62G, the yeast fitness is no more than 0.5.

Regarding G9C A15C C46U, the yeast fitness came out at 0.592.

On to G9C U26C C34G A37G, for which the yeast fitness was 0.591.

Take G9C A20U U47C: the yeast fitness was no more than 0.5.

On to G9C C30G G68C, for which the yeast fitness was no more than 0.5.

Take G9C G10C G18C C33U G44C C46U C62U: the yeast fitness turned out to be 0.599.

As to G9C C27A C30A, the yeast fitness was no more than 0.5.

Consider G9U A14G G18A C46A C49G, for which the yeast fitness is no more than 0.5.

G9U A65U: the yeast fitness is 0.639.

With G9C U13A G25A A40C A57C C61A, the yeast fitness was no more than 0.5.

Turning to G9C A14U, the yeast fitness is 0.509.

In the case of G9C A14U C24G U35G C61G G68C, the yeast fitness was no more than 0.5.

On to G9C C46U C49U, for which the yeast fitness is 0.692.

Consider G9C C31G U32G, for which the yeast fitness is no more than 0.5.

In the case of G9C A15C A45C C49U C62G C66U, the yeast fitness amounted to 0.591.

As to G9C A14U A45U C49G C55G G67C, the yeast fitness was no more than 0.5.

Turning to G9C C24G, the yeast fitness is no more than 0.5.

On to G9C C24A, for which the yeast fitness was no more than 0.5.

On to G9C C29G C34G C60G, for which the yeast fitness was 0.534.

Turning to G9C A20G G50C, the yeast fitness is no more than 0.5.

As for G9C G50C C60U C62A, the yeast fitness was no more than 0.5.

In the case of G9C U19C G23C U59A G68C, the yeast fitness amounted to 0.548.

Consider G9C C27U U47C C55U C62G A65G A69U, for which the yeast fitness was no more than 0.5.

Regarding G9U C22G A70U, the yeast fitness came out at 0.623.

In the case of G9C A65C A70U, the yeast fitness is 0.539.

G9C U35A A45C U47G C62G A65C: the yeast fitness is no more than 0.5.

Regarding G9C G12A C62G G67A, the yeast fitness amounted to 0.618.

Regarding G9C A40U A65C, the yeast fitness came to 0.531.

With G9C A40U, the yeast fitness worked out at 0.756.

With G9C U13C A20C, the yeast fitness came out at 0.706.

As for G9C A42C C49G G68A, the yeast fitness is no more than 0.5.

G9C C11G: the yeast fitness amounted to 0.525.

As for G9U A20C C29U G50C U59G C62U G68A, the yeast fitness was no more than 0.5.

As for G9C C31A C49G, the yeast fitness amounted to 0.574.

As for G9C G39A G68C A69C, the yeast fitness is no more than 0.5.

For G9C G23C A57C, the yeast fitness is no more than 0.5.

As to G9C U16C A42C, the yeast fitness is no more than 0.5.

Consider G9C U19A G58A A65G, for which the yeast fitness was no more than 0.5.

Turning to G9C A45U C55G C61U, the yeast fitness was no more than 0.5.

With G9C U13C C30A C46A G48C A70C, the yeast fitness is 0.548.

On to G9C G23A A40C C55G, for which the yeast fitness worked out at 0.549.

Regarding G9C G44C C66U, the yeast fitness worked out at 0.568.

As to G9C U26A G48C, the yeast fitness is no more than 0.5.

For G9C A42U C61U U64A A69G, the yeast fitness is no more than 0.5.

As to G9U C11A A14G C24U G41C C55G, the yeast fitness was no more than 0.5.

G9C G23C C30G G44A G58C G63A A70G: the yeast fitness is no more than 0.5.

Turning to G9C U16C C30U U32G, the yeast fitness is no more than 0.5.

Turning to G9C C34G G52A G56A, the yeast fitness is no more than 0.5.

In the case of G9C C61A G67A, the yeast fitness is no more than 0.5.

In the case of G9C U32C U53C, the yeast fitness is no more than 0.5.

As to G9C A42G G52A, the yeast fitness was no more than 0.5.

Turning to G9C G17C G18C C62U A69G, the yeast fitness was found to be 0.629.

Regarding G9C U19C C31A C55U A69C, the yeast fitness is 0.547.

Consider G9C C22G C30A A42U U59C, for which the yeast fitness was no more than 0.5.

For G9C A37G G41A C61G, the yeast fitness was no more than 0.5.

For the variant G9C G68A, the yeast fitness came out at 0.763.

In the case of G9C U16G A37C, the yeast fitness was 0.735.

Turning to G9C C66U, the yeast fitness was determined as 0.621.

Take G9C C66A: the yeast fitness is no more than 0.5.

Turning to G9C A15G C33U A36C G39C C46G G51C, the yeast fitness was no more than 0.5.

On to G9C U19C, for which the yeast fitness worked out at 0.764.

With G9C C22A C34A C55G A65G, the yeast fitness is 0.526.

Regarding G9C C11G C24U C31U U59A, the yeast fitness was no more than 0.5.

Turning to G9C G10A G12C A45U C60A, the yeast fitness was no more than 0.5.

As to G9C G56A, the yeast fitness was determined as 0.863.

With G9C A15C U35C U59A G63A, the yeast fitness was no more than 0.5.

As for G9C C24G A65C, the yeast fitness was no more than 0.5.

For the variant G9U G63A, the yeast fitness was determined as 0.71.

For G9C G39C C61U, the yeast fitness was found to be 0.544.

Consider G9C U28C A37C C46G, for which the yeast fitness came to 0.768.

Take G9C U13A G25A A40C A57C C61A G67A: the yeast fitness was 0.553.

Regarding G9C C31A C62G C66U, the yeast fitness was no more than 0.5.

Turning to G9U A69C, the yeast fitness amounted to 0.909.

On to G9C C22A G48C G63C, for which the yeast fitness was no more than 0.5.

Regarding G9C A21U C31G A40C C62U U64C, the yeast fitness came out at 0.518.

On to G9C C60G G67A, for which the yeast fitness came out at 0.572.

As to G9C G68C A69C, the yeast fitness is no more than 0.5.

In the case of G9C G52A, the yeast fitness worked out at 0.564.

On to G9C U13C A43U, for which the yeast fitness amounted to 0.618.

G9C C22G C61A: the yeast fitness was determined as 0.611.

Consider G9C U26G U32A A57U, for which the yeast fitness is 0.633.

As to G9C G18A C22G C29U U32G A57U, the yeast fitness was no more than 0.5.

In the case of G9C C22G A57C, the yeast fitness is no more than 0.5.

As for G9C C27U A42U G63C, the yeast fitness was no more than 0.5.

In the case of G9C G44A, the yeast fitness turned out to be 0.673.

With G9C G67A, the yeast fitness was 0.58.

Turning to G9C U28G C29U C49U U54A C55U A70C, the yeast fitness was no more than 0.5.
